According to ChEMBL document CHEMBL1126127, “Nonprostanoid prostacyclin mimetics. 2. 4,5-Diphenyloxazole derivatives” (J Med Chem, 1992):

Assay: Inhibition of ADP-induced human platelet aggregation.
Format: functional
Outline: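 ADP-induced aggregation of human platelets measured in platelet-rich plasma by aggregometry. Protocol follows earlier reports. IC50 values come from a single experiment or from the mean of duplicates.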
For O=C(O)c1cccc(OCCCc2nc(-c3ccccc3)c(-c3ccccc3)o2)c1, the IC50 was > 80 µM.
For O=C(O)COc1cccc(-c2nc(-c3ccccc3)c(-c3ccccc3)o2)c1, the IC50 was > 84 µM.
In the case of c1ccc(-c2nc(CCc3cccc(OCC4N=NN=N4)c3)oc2-c2ccccc2)cc1, the IC50 is reported as 1.5 µM.
In the case of O=C(O)CCCCOc1ccccc1Cc1nc(-c2ccccc2)c(-c2ccccc2)o1, the IC50 is reported as > 74 µM.
For O=C(O)COc1cccc(/C=C/c2nc(-c3ccccc3)c(-c3ccccc3)o2)c1, the IC50 was 13 µM.
In the case of O=C(O)c1cccc(OCCCCc2nc(-c3ccccc3)c(-c3ccccc3)o2)c1, the IC50 is reported as > 77 µM.
In the case of O=C(O)CCCCCCCCc1nc(-c2ccccc2)c(-c2ccccc2)o1, the IC50 is reported as 2.5 µM.
With O=C(O)COc1ccccc1CCc1nc(-c2ccccc2)c(-c2ccccc2)o1 the IC50 was > 80 µM.
For O=C(O)CCCCOc1ccccc1-c1nc(-c2ccccc2)c(-c2ccccc2)o1, the IC50 was > 77 µM.
Work on O=C(O)CCCCOc1cccc(-c2nc(-c3ccccc3)c(-c3ccccc3)o2)c1 yielded an IC50 of 4.6 µM.
With O=C(O)CCCOc1ccc(Cc2nc(-c3ccccc3)c(-c3ccccc3)o2)cc1 the IC50 was > 76 µM.
In the case of O=C(O)CCCCCCc1nc(-c2ccccc2)c(-c2ccccc2)o1, the IC50 is reported as > 91 µM.
Work on O=C(O)/C=C/c1cccc(CCc2nc(-c3ccccc3)c(-c3ccccc3)o2)c1 yielded an IC50 of 0.66 µM.
In the case of O=C(O)CCCOc1ccccc1/C=C/c1nc(-c2ccccc2)c(-c2ccccc2)o1, the IC50 is reported as > 75 µM.
For O=C(O)C(CCCCCCCc1nc(-c2ccccc2)c(-c2ccccc2)o1)C(=O)O, the IC50 was > 76 µM.
In the case of O=C(O)CCCCOc1ccc(-c2nc(-c3ccccc3)c(-c3ccccc3)o2)cc1, the IC50 is reported as > 77 µM.
With O=C(O)CCCOc1cccc(/C=C/c2nc(-c3ccccc3)c(-c3ccccc3)o2)c1 the IC50 was > 75 µM.
With CC(C)(Oc1cccc(CCc2nc(-c3ccccc3)c(-c3ccccc3)o2)c1)C(=O)O the IC50 was > 75 µM.
For COc1ccc(/C=C/c2nc(-c3ccccc3)c(-c3ccccc3)o2)cc1OCC(=O)O, the IC50 was > 75 µM.
With O=C(O)CCCOc1ccc(/C=C/c2nc(-c3ccccc3)c(-c3ccccc3)o2)cc1 the IC50 was > 75 µM.
Work on O=C(O)CCc1cccc(CCc2nc(-c3ccccc3)c(-c3ccccc3)o2)c1 yielded an IC50 of 16 µM.
In the case of O=C(O)CCCCCCCCCc1nc(-c2ccccc2)c(-c2ccccc2)o1, the IC50 is reported as > 80 µM.
In the case of O=C(O)CCCOc1ccccc1CCc1nc(-c2ccccc2)c(-c2ccccc2)o1, the IC50 is reported as > 75 µM.
For O=C(O)c1ccc(OCCCCc2nc(-c3ccccc3)c(-c3ccccc3)o2)cc1, the IC50 was > 77 µM.
For O=C(O)COc1ccc(Cc2nc(-c3ccccc3)c(-c3ccccc3)o2)cc1, the IC50 was > 82 µM.
In the case of O=C(O)/C=C/c1cccc(OCc2nc(-c3ccccc3)c(-c3ccccc3)o2)c1, the IC50 is reported as 14 µM.
In the case of COc1ccc(CCc2nc(-c3ccccc3)c(-c3ccccc3)o2)cc1OCC(=O)O, the IC50 is reported as > 75 µM.
For COc1c(CCc2nc(-c3ccccc3)c(-c3ccccc3)o2)cccc1OCC(=O)O, the IC50 was 1.4 µM.
In the case of O=C(O)CCc1cccc(OCc2nc(-c3ccccc3)c(-c3ccccc3)o2)c1, the IC50 is reported as > 80 µM.
With COc1ccc(OCC(=O)O)cc1/C=C/c1nc(-c2ccccc2)c(-c2ccccc2)o1 the IC50 was > 75 µM.
In the case of O=C(O)CCCOc1cccc(Cc2nc(-c3ccccc3)c(-c3ccccc3)o2)c1, the IC50 is reported as > 76 µM.
O=C(O)c1ccc(OCCCc2nc(-c3ccccc3)c(-c3ccccc3)o2)cc1 gave an IC50 of 40 µM.
With O=C(O)COc1ccc(CCc2nc(-c3ccccc3)c(-c3ccccc3)o2)cc1 the IC50 was 9 µM.
O=C(O)COc1cccc(/C=C\c2nc(-c3ccccc3)c(-c3ccccc3)o2)c1 gave an IC50 of 0.18 µM.
Molecule O=C(O)COc1ccc(/C=C/c2nc(-c3ccccc3)c(-c3ccccc3)o2)cc1 has an IC50 of 10 µM.
O=C(O)COc1cccc(CSc2nc(-c3ccccc3)c(-c3ccccc3)o2)c1 showed an IC50 of 9.6 µM.
With O=C(O)CCCOc1ccccc1-c1nc(-c2ccccc2)c(-c2ccccc2)o1 the IC50 was > 80 µM.
O=C(O)COc1cccc(OCc2nc(-c3ccccc3)c(-c3ccccc3)o2)c1 showed an IC50 of 1.2 µM.
In the case of O=C(O)COc1ccccc1/C=C/c1nc(-c2ccccc2)c(-c2ccccc2)o1, the IC50 is reported as > 80 µM.
With O=C(O)COc1cccc(C#Cc2nc(-c3ccccc3)c(-c3ccccc3)o2)c1 the IC50 was 60 µM.
For O=C(O)CCCCc1nc(-c2ccccc2)c(-c2ccccc2)o1, the IC50 was > 100 µM.
For CC(Oc1cccc(CCc2nc(-c3ccccc3)c(-c3ccccc3)o2)c1)C(=O)O (stereo not drawn), the IC50 was 4 µM.
For O=C(O)CCCCCCCc1nc(-c2ccccc2)c(-c2ccccc2)o1, the IC50 was > 88 µM.
In the case of O=C(O)CCCc1nc(-c2ccccc2)c(-c2ccccc2)o1, the IC50 is reported as > 104 µM.
In the case of O=C(O)COc1cccc(Cc2nc(-c3ccccc3)c(-c3ccccc3)o2)c1, the IC50 is reported as > 82 µM.
With COc1ccc(OCC(=O)O)cc1CCc1nc(-c2ccccc2)c(-c2ccccc2)o1 the IC50 was > 75 µM.
In the case of O=C(O)CCCOc1cccc(-c2nc(-c3ccccc3)c(-c3ccccc3)o2)c1, the IC50 is reported as 80 µM.
With O=C(O)CCCOc1ccc(-c2nc(-c3ccccc3)c(-c3ccccc3)o2)cc1 the IC50 was > 80 µM.
COc1c(/C=C/c2nc(-c3ccccc3)c(-c3ccccc3)o2)cccc1OCC(=O)O gave an IC50 of 0.5 µM.
Work on CCCCC[C@H](O)/C=C/[C@@H]1[C@H]2C/C(=C/CCCC(=O)O)O[C@H]2C[C@H]1O [EPOPROSTENOL] yielded an IC50 of 8 µM.
CC#CCC(C)[C@H](O)/C=C/[C@@H]1[C@H]2C/C(=C/CCCC(=O)O)C[C@H]2C[C@H]1O (stereo partly drawn) [ILOPROST] showed an IC50 of 2 µM.
For O=C(O)CCCCCCCOc1nc(-c2ccccc2)c(-c2ccccc2)n1-c1ccccc1 [OCTIMIBATE], the IC50 was 1.02 µM.
For O=C(O)CCc1nc(-c2ccccc2)c(-c2ccccc2)o1 [OXAPROZIN], the IC50 was > 100 µM.
